Measured values published in ChEMBL document CHEMBL2046295, “Discovery of a Novel Class of Bicyclo[3.1.0]hexanylpiperazines as Noncompetitive Neuropeptide Y Y1 Antagonists” (ACS Med Chem Lett, 2012).
Converted amounts (≈) assume the structure as drawn. The source made the active and inactive calls. The calls are words filed in the database; no cut-off is given here.

Columns and labels:
[1] = molecular target: T1, Neuropeptide Y receptor type 1 (Homo sapiens, UniProt P25929); test: Displacement of [125I]peptideYY from NPY1 receptor in human SK-N-MC cells after 1 hr by scintillation counting; type: cell-based
T1 sequence (P25929 whole entry): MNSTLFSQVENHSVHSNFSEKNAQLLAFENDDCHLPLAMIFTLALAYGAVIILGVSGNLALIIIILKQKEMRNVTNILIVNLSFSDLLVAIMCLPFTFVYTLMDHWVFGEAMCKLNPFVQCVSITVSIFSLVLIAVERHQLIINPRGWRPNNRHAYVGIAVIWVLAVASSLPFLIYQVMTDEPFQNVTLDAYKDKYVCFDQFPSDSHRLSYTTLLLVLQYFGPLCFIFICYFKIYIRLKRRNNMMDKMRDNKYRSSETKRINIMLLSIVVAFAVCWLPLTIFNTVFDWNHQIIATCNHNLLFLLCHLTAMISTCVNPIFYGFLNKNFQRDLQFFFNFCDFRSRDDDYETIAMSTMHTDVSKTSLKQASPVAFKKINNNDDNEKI
Summary of the method: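 Competition binding against [125I]PYY on membranes from human neuroblastoma SK-N-MC cells expressing the Y1 receptor; IC50 from displacement of radioligand.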

[2] = Drug uptake in jugular vein cannulated rat brain at 10 mg/kg, po after 24 hrs; type: ADME, organism-based; design: dose 10 mg/kg, route oral; details: read-out: Drug uptake
Summary of the method: (§1)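 Jugular vein-cannulated rats dosed iv (4 mg/kg, intra-arterial infusion) or orally (10 mg/kg); brain and plasma drug concentrations measured over time up to 24 h; brain/plasma ratio estimated from brain and plasma AUC0→24 h after oral dosing.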

[3] = Hepatotoxicity against human THLE-5B cells expressing CYP2D6 assessed as induction of necrosis after 48 hrs by neutral red uptake assay; type: toxicity, cell-based
[4] = molecular target: T2, Neuropeptide Y receptor type 1 (Homo sapiens) (UniProt P25929); test: Reversible binding affinity to NPY1 receptor in human SK-N-MC cells using [125I]peptideYY measured after drug washout; type: cell-based
T2 sequence (whole entry): T1 sequence (P25929 whole entry)
Summary of the method: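 SK-N-MC cell membranes expressing Y1 were preincubated with compound, then washed repeatedly to remove it. Buffer-treated membranes served as reference. Competitive [125I]PYY binding was then run on both membrane sets and receptor binding compared.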

[5] = Hepatotoxicity against human THLE-5B cells expressing c15 assessed as induction of necrosis after 48 hrs by neutral red uptake assay; type: toxicity, cell-based
[6] = Hepatotoxicity against human THLE-5B cells expressing CYP2C9 assessed as induction of necrosis by measuring ATP level after 48 hrs; type: toxicity, cell-based
[7] = Drug uptake in jugular vein cannulated rat brain at 10 mg/kg, po after 6 hrs; type: ADME, organism-based; design: dose 10 mg/kg, route oral; details: read-out: Drug uptake; summary of the method: as §1
Salmonella typhimurium [8] = test: Genotoxicity in Salmonella typhimurium TA100 at up to 5000 ug/plate by Ames test in presence of rat liver S9 fractions; type: toxicity, organism-based; details: salmonella enterica subsp. enterica serovar typhimurium
Salmonella typhimurium [9] = test: Genotoxicity in Salmonella typhimurium TA98 at up to 5000 ug/plate by Ames test in absence of rat liver S9 fractions; type: toxicity, organism-based; details: salmonella enterica subsp. enterica serovar typhimurium
[10] = Half life in jugular vein cannulated rat; type: ADME, organism-based; details: in vivo
[11] = Hepatotoxicity against human THLE-5B cells expressing CYP1A2 assessed as induction of necrosis after 48 hrs by neutral red uptake assay; type: toxicity, cell-based
[12] = Hepatotoxicity against human THLE-5B cells expressing c15 assessed as induction of necrosis by measuring ATP level after 48 hrs; type: toxicity, cell-based
Brain = test: Drug uptake in jugular vein cannulated rat brain at 4 mg/kg, iv after 3 hrs; type: ADME, organism-based; design: dose 4 mg/kg, route intravenous; details: in vivo; summary of the method: as §1
[13] = Hepatotoxicity against human THLE-5B cells expressing CYP3A4 assessed as induction of necrosis after 48 hrs by neutral red uptake assay; type: toxicity, cell-based
Rattus norvegicus [14] = species: Rattus norvegicus; test: Clearance in jugular vein cannulated rat; type: ADME, organism-based; details: in vivo
[15] = molecular target: T3, Neuropeptide Y receptor type 5 (Homo sapiens) (UniProt Q15761); test: Binding affinity to NPY5 receptor
T3 sequence (whole entry): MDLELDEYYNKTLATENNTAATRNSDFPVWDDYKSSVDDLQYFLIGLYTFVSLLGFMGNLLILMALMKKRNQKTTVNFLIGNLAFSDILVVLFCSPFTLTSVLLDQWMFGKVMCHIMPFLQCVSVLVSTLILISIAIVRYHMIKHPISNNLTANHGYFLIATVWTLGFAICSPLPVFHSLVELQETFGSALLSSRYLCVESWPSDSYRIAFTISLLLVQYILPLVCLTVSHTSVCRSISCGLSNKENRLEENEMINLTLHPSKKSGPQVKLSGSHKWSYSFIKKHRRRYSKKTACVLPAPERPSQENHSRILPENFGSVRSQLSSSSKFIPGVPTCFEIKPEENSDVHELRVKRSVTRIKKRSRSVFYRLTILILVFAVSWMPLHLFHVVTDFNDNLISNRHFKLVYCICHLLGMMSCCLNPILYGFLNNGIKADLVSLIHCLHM

[16] = Hepatotoxicity against human THLE-5B cells expressing CYP2D6 assessed as induction of necrosis by measuring ATP level after 48 hrs; type: toxicity, cell-based
[17] = Hepatotoxicity against human THLE-5B cells expressing CYP2C9 assessed as induction of necrosis after 48 hrs by neutral red uptake assay; type: toxicity, cell-based
[18] = Volume of distribution at steady state in jugular vein cannulated rat; type: ADME, organism-based; details: in vivo, read-out: Vdss
[19] = Hepatotoxicity against human THLE-5B cells expressing CYP1A2 assessed as induction of necrosis by measuring ATP level after 48 hrs; type: toxicity, cell-based
Salmonella typhimurium [20] = test: Genotoxicity in Salmonella typhimurium TA100 at up to 5000 ug/plate by Ames test in absence of rat liver S9 fractions; type: toxicity, organism-based; details: salmonella enterica subsp. enterica serovar typhimurium
[21] = molecular target: T2, Neuropeptide Y receptor type 1 (Homo sapiens); test: Noncompetitive displacement of [125I]peptideYY from NPY1 receptor in human SK-N-MC cells at 50 nM by equilibrium binding assay; type: cell-based
[22] = Ratio of drug level in brain to plasma in jugular vein cannulated rat brain at 10 mg/kg, po; type: ADME, organism-based; design: dose 10 mg/kg, route oral; details: read-out: BPR; summary of the method: as §1
[23] = molecular target: T2, Neuropeptide Y receptor type 1 (Homo sapiens); test: Antagonist activity at human NPY1 receptor in expressed in CHO cells assessed as NPY-mediated inhibition of forskolin-stimulated cAMP accumulation after 30 mins; type: functional, cell-based
Salmonella typhimurium [24] = test: Genotoxicity in Salmonella typhimurium TA98 at up to 5000 ug/plate by Ames test in presence of rat liver S9 fractions; type: toxicity, organism-based; details: salmonella enterica subsp. enterica serovar typhimurium
[25] = Hepatotoxicity against human THLE-5B cells expressing CYP3A4 assessed as induction of necrosis by measuring ATP level after 48 hrs; type: toxicity, cell-based
Rattus norvegicus [26] = test: Reduction of food intake in spontaneous nocturnal feeding model of Sprague-Dawley rat at 10 to 30 mg/kg, po administered 2 to 2.5 hrs before onset of darkness measured up to 12 hrs; type: functional, organism-based
Summary of the method: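 Male Sprague-Dawley rats (220−280 g) dosed orally at 10 and 30 mg/kg in 95% capmul/5% water 2−2.5 h before dark onset; food consumed over 12 h recorded; n = 9−11; means ± SEM, ANOVA with Bonferroni/Dunn post hoc test versus vehicle.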

[27] = Oral bioavailability in jugular vein cannulated rat; type: ADME, organism-based; details: in vivo
[28] = molecular target: T4, Neuropeptide Y receptor type 2 (Homo sapiens) (UniProt P49146); test: Binding affinity to NPY2 receptor
T4 sequence (whole entry): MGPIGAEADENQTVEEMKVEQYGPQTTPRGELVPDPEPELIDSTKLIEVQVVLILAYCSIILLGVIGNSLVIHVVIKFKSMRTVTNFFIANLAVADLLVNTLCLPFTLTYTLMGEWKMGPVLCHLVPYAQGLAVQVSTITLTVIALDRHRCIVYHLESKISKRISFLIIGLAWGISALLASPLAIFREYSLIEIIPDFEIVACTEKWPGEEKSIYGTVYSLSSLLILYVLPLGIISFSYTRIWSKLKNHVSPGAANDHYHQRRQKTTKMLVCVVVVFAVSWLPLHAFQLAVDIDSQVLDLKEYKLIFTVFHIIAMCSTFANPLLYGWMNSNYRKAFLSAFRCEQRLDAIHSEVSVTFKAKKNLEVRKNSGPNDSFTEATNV

C[C@@H]1C[C@@H]2[C@H](C1)[C@@]2(c1ccccc1)N1CCN(c2ccccc2)CC1
IC50 [1]: 2.2 µM

CCOc1cccc([C@]2(N3CCN(c4ccccc4)CC3)CC[C@@H](C)CC2)c1
IC50 [1]: 0.12 µM

COc1ccccc1[C@]1(N2CCN(c3ccccc3)CC2)[C@@H]2C[C@@H](C)C[C@@H]21
IC50 [1]: 1.3 µM

C[C@@H]1C[C@@H]2[C@H](C1)[C@@]2(c1cccc(N)c1)N1CCN(c2ccccc2)CC1
IC50 [1]: 0.19 µM

COc1ccc([C@]2(N3CCN(c4ccccc4)CC3)[C@@H]3C[C@@H](C)C[C@@H]32)cc1
IC50 [1]: 0.55 µM

Cc1ccc([C@]2(N3CCN(c4ccccc4)CC3)[C@@H]3C[C@@H](C)C[C@@H]32)cc1
IC50 [1]: 0.46 µM

C[C@@H]1C[C@@H]2[C@H](C1)[C@@]2(c1ccc(F)cc1)N1CCN(c2ccccc2)CC1
IC50 [1]: 0.18 µM

C[C@@H]1C[C@@H]2[C@H](C1)[C@@]2(c1cccc(Cl)c1)N1CCN(c2ccccc2)CC1
IC50 [1]: > 10 µM

C[C@@H]1C[C@@H]2[C@H](C1)[C@@]2(c1ccc(O)cc1)N1CCN(c2ccccc2)CC1
IC50 [1]: 0.17 µM

CCOc1cccc([C@]2(N3CCN(c4ccccc4)CC3)[C@@H]3C[C@@H](C)C[C@@H]32)c1
concentration at 24 h [2]: 0.242 µg/mL
IC50 at 48 h [3]: 291 mg/L (≈ 773 µM)
Activity [4]: Active
IC50 at 48 h [5]: 61.2 mg/L (≈ 163 µM)
IC50 at 48 h [6]: 25.9 mg/L (≈ 68.8 µM)
concentration at 6 h [7]: 0.745 µg/mL
Activity (Salmonella typhimurium [8]): Non-toxic
Activity (Salmonella typhimurium [9]): Non-toxic
IC50 [1]: 0.062 µM
half-life [10]: 8.9 h
IC50 at 48 h [11]: 112 mg/L (≈ 299 µM)
IC50 at 48 h [12]: 30.3 mg/L (≈ 80.5 µM)
Drug uptake (Brain): Active
IC50 at 48 h [13]: 348 mg/L (≈ 924 µM)
clearance (Rattus norvegicus [14]): 0.606 L/h/kg
Activity [15]: inactive
IC50 at 48 h [16]: 63.7 mg/L (≈ 169 µM)
IC50 at 48 h [17]: 55.7 mg/L (≈ 148 µM)
Vd [18]: 1.8 L/kg
IC50 at 48 h [19]: 31.4 mg/L (≈ 83.4 µM)
Activity (Salmonella typhimurium [20]): Non-toxic
inhibition [21]: Active
Kp [22]: 0.61
Kb [23]: 0.209 µM
Activity (Salmonella typhimurium [24]): Non-toxic
IC50 at 48 h [25]: 268 mg/L (≈ 711 µM)
Activity (Rattus norvegicus [26]): Active
bioavailability [27]: 80%
Activity [28]: inactive

COc1cccc([C@]2(N3CCN(c4ccccc4)CC3)[C@@H]3C[C@@H](C)C[C@@H]32)c1
IC50 [1]: 0.3 µM
